Publication PMC4495880 (Biochemical pharmacology, 2010)
Read-outs that look alike come from different tables or passages of the source.

How the values were obtained:
[1] = Protease inhibitors blocking BNP inactivation by human kidney membranes; assay type: biochemical; conditions: for effect on BNP inactivation: human membranes, data not shown; for effect of inhibitor on inactivation of rat BNP1-32 by human kidney membranes: 45 min, N = 8
[2] = Protease inhibitors blocking BNP inactivation by rat kidney membranes; assay type: biochemical; conditions: 40 μg rat kidney membranes, 45 min; cGMP bioassay; N = 8
[3] = cited from earlier work
[4] = Proteolysis bioassay: inactivation of BNP by human kidney membranes; assay type: in vitro ADME; conditions: 40 μg human kidney membranes, 45 min, 37°C; cGMP bioassay; mean, N = 8
Procedure, shortened: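 Rat BNP_1-32 incubated 45 min at 37°C with 40 μg crude human kidney membranes (diluted to 2 mg/ml in 50 mM Tris-HCl pH 7.5, 20% glycerol, 50 mM NaF). Stopped with 0.5 N perchloric acid, boiled 10 min, neutralised. Residual activity was read as cGMP (RIA) in serum-starved HEK293 cells expressing rat (1 min) or human (3 min) GC-A, with 1 mM IBMX. Remaining peptide was fitted to an untreated-peptide standard curve and expressed as % of peptide-only. Mean ± SEM, N = 8.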

[5] = tested on: recombinant human meprin A and NEP; assay type: in vitro ADME
[6] = Proteolysis bioassay: inactivation of BNP by rat kidney membranes; assay type: in vitro ADME; conditions: 40 μg rat kidney membranes, 45 min, 37°C; cGMP bioassay; mean, N = 4
Procedure, shortened: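 Human BNP_1-32 exposed to 40 μg crude rat kidney membranes (Tris-HCl pH 7.5/glycerol/NaF buffer, 2 mg/ml) for 45 min at 37°C. Perchloric acid stop, 10 min boil, NaOH neutralisation. Aliquot in DMEM, 25 mM HEPES pH 7.4, 1 mM IBMX applied to HEK293 cells stably expressing GC-A (rat receptor 1 min, human 3 min). cGMP by radioimmunoassay; peptide left derived from standard curve, % of starting peptide-only value. Mean ± SEM, N = 4.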

[7] = 40 μg human kidney membranes, 37°C, cGMP bioassay

Molecule: O=S(=O)(F)Cc1ccccc1 [PMSF]
- effect on BNP inactivation [1]: neither had an effect

Molecule: CC(=O)N[C@@H](CC(C)C)C(=O)N[C@@H](CC(C)C)C(=O)N[C@H](C=O)CCCNC(=N)N [leupeptin]
- effect of inhibitor on inactivation of human BNP1-32 by human kidney membranes ([1]; 40 μg human kidney membranes, 20 min, 37°C, cGMP bioassay): completely blocked activity losses
- effect of inhibitor on inactivation of rat BNP1-32 by human kidney membranes [1, 7]: blocked a portion of the activity loss
- effect of inhibitor on inactivation of rat BNP1-32 by rat kidney membranes [2]: had no effect

Molecule: CC(C)C[C@H](NP(=O)(O)O[C@@H]1O[C@@H](C)[C@H](O)[C@@H](O)[C@H]1O)C(=O)N[C@@H](Cc1c[nH]c2ccccc12)C(=O)O [phosphoramidon]
- effect of inhibitor on inactivation of rat BNP1-32 by human kidney membranes [1, 7]: blocked a portion of the activity loss

Molecule: Atrial natriuretic peptide [ANP]
- half-life [3]: ~ 2 min

Molecule: CNP: natriuretic peptide, best substrate for NEP
- half-life ([3]; in vivo): ~ 2 min

Molecule: Rat B-type natriuretic peptide 1–32 (SQDSAFRIQERLRNSKMAHSSSCFGQKIDRIG; Brain natriuretic peptide 45; UniProt P13205 77-108, looked up, fragment) [rat BNP1-32]
- bioactivity lost [4]: More than 75%

Molecule: aprotinin
- effect on BNP inactivation [1]: neither had an effect

Molecule: human B-type natriuretic peptide [human BNP1-32]
- additional loss of activity on longer incubation with purified enzymes [5]: did not result in any additional loss
- additional loss of activity on sequential addition of the enzymes [5]: did not result in any additional loss
- initial bioactivity lost [6]: 48%
- half-life [3]: ~ 20 min
